Experiment [1] deals with T1, bovine rod photoreceptor CNG channel α subunit (Bos taurus, UniProt Q00194).
T1 sequence (Q00194 1-690): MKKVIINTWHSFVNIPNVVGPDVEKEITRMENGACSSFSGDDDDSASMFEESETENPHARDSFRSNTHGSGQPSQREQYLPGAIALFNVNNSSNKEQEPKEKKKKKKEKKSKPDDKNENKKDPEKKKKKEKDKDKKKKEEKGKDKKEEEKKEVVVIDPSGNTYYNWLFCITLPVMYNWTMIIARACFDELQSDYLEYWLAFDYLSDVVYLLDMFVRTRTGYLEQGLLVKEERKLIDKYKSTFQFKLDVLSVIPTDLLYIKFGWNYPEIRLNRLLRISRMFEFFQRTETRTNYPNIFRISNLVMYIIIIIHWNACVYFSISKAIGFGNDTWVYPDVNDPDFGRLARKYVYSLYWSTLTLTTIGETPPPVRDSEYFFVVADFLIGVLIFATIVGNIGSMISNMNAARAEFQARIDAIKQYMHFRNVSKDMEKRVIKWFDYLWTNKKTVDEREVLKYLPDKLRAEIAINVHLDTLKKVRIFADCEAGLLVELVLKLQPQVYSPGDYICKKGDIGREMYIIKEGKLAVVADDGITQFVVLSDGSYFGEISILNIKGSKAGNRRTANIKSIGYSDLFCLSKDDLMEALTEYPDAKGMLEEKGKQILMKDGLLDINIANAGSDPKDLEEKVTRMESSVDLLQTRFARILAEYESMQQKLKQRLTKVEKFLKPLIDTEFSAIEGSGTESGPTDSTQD
The experiment can be described thus: Inside-out patch clamp of rod CNG channels expressed in Xenopus oocytes. It counts as biochemical. Conditions: for effect on cGMP sensitivity (K 1/2 for cGMP): 10 μM genistein, 10 μM lavendustin A, 25 μM erbstatin. The gist of the method: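 Inside-out patches from Xenopus oocytes 2–7 d after injection (vitelline membrane removed), 21–24°C, held at −75 mV. Pipette/bath solution: 115 mM NaCl, 5 mM EGTA, 1 mM EDTA, 10 mM HEPES, pH 7.5. Test compound preapplied 1 min to closed channels (±100 μM erbstatin) at 1 or 10 min after excision, or applied at steady state; then 2 mM cGMP. Currents normalized to Imax; Ki, Hill coefficient and cGMP K1/2 (4–5 cGMP levels) fitted to Hill equation; mean ± SEM.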
In general terms: The patch-clamp technique gives a direct electrical read-out from membranes.

Experiment [2] has as its target T2, rat olfactory CNG channels (Rattus norvegicus, UniProt Q00195).
T2 sequence (Q00195 1-664): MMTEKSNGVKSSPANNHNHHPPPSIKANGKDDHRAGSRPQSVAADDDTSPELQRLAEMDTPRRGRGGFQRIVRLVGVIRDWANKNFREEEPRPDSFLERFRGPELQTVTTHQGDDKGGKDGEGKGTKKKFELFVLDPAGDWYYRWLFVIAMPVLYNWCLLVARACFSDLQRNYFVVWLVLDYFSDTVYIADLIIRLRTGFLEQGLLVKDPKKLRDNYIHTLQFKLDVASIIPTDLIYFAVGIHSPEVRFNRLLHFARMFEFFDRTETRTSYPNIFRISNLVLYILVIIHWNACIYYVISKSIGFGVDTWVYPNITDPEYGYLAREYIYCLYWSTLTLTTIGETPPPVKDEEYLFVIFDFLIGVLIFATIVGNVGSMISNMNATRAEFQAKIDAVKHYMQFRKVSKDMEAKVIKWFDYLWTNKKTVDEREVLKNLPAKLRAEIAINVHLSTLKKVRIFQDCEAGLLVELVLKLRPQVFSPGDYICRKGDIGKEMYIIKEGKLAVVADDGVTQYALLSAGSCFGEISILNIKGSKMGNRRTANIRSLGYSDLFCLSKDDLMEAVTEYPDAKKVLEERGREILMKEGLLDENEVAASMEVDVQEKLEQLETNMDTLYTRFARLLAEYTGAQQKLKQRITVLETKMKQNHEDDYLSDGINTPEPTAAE
It is filed as biochemical. The conditions noted are these: n = 10 patches.

The test system of experiment [3] is native CNG channels from salamander rod outer segments. As to the kind of experiment: Inside-out patches with native CNG channels from rod outer segments. It counts as biochemical, tiger salamanders (Ambystoma tigrinum). The conditions noted are these: 100 μM genistein.
A further experiment has as its system rod CNG channel. The conditions noted are these: ref Fodor et al., 1997a; cited from earlier work.
[4] abbreviates: 100 μM genistein, preexposure 1 min, 2 mM cGMP.

A value given as a limit tells only on which side of the number the result lay.

With `O=c1c(-c2ccc(O)cc2)coc2cc(O)cc(O)c12` [genistein], the “time course of inhibition” value in experiment [1] was above 30 s. The “residual current, % of maximal CNG current” value in experiment [1] (100 μM genistein with 100 μM erbstatin present) is reported as 20%; in experiment [1] (100 μM genistein, without erbstatin), below 5%. In addition, the “residual current (fraction of total current with normal rapid activation)” value in experiment [1] (setting [4]) was 4.5%. The “steady state current elicited by cGMP” value in experiment [1] (setting [4]) is listed as 40 % of control. For the same compound, the “voltage dependence of inhibition” value in experiment [1] (100 μM genistein, saturating cGMP) is reported as “voltage-independent”. Besides, the “time constant of slow current activation by cGMP” value in experiment [1] (100 μM genistein, single exponential fit) is given as 10.6 s. Also, the Ki in experiment [1] (K i for genistein inhibition of CNG current activation by cGMP, in the presence of 1 mM ATP) is 10.6 ± 1.3 µM; in experiment [1] (apparent affinity of genistein for the rod channel, closed to activated channels) it was 5 to 80 µM. Further, in experiment [1] (closed channels, residual current), the “K i values at 1 versus 10 min after patch excision” value is on record as “do not differ”. In experiment [1] (high genistein concentrations (e.g., 1 mM)), the “extent of inhibition of steady state (fully activated) CNG current” value is “incomplete”. Moreover, the “Hill coefficient for genistein inhibition” value in experiment [1] (in the absence of ATP) came out at 1.9 ± 0.2; in experiment [1] (in the presence of ATP), 2.0 ± 0.2. In addition, the entries for the “effect on cGMP sensitivity (K 1/2 for cGMP)” value (“effect on cGMP sensitivity” below) in experiment [1] (in the absence of ATP) and in experiment [1] (in the presence of ATP) were “no effect” and “increase in cGMP sensitivity”, respectively. Besides, the inhibition (usually the drop in the measured response relative to a control, in per cent) at 100 µM in experiment [1] (read-out: inhibition of closed channels, 100 μM genistein, without erbstatin) was above 95%. Also, the “extent of inhibition of closed channels” value in experiment [1] (saturating genistein (>100 μM)) is “complete inhibition”. Also, in experiment [1] (single exponential fit, data not shown), the “time constant of inhibition of closed CNG channels” value was determined as 8.9 s. In addition, the “time required to recover from genistein inhibition” value in experiment [1] (unpublished observations) is on record as above 60 s. For the same compound, the “effect on rat olfactory CNG channels” value in experiment [2] was “no effect”. Besides, the “effect on cGMP-activated current of native channels” value in experiment [3] is “reduced the magnitude of the cGMP-activated current and slowed the activation kinetics”.
For the compound `O=C(O)c1cc(N(Cc2ccccc2O)Cc2cc(O)ccc2O)ccc1O` [lavendustin A], the “effect on cGMP sensitivity” value in experiment [1] (in the presence of ATP) is “increase in cGMP sensitivity”.
Regarding `O=c1c(-c2ccc(O)cc2)coc2cc(O)ccc12` [daidzein], the “effect on rod CNG channels (maximal current)” value in experiment [1] (saturating cGMP) was “no effect”. The “effect on rat olfactory CNG channels” value in experiment [2] is “no effect”.
As to `CCCCNc1ccc(C(=O)OCCN(C)C)cc1` [tetracaine], in the experiment on rod CNG channel, the time of block is given as below 100 ms.
On to `O=CN/C=C/c1cc(O)ccc1O` [erbstatin], for which, in experiment [1] (in the presence of ATP), the “effect on cGMP sensitivity” value is “increase in cGMP sensitivity”.

(Values after PMC2222990 (The Journal of General Physiology, 1999).)
